# Compounds with a hit are over-represented: about 1.9% of the library has one in this group of screens.
# CHRM5 PAM – potentiates acetylcholine response at human M5 receptor; activation, % at 3 µM; AID 624038; CHO-K1 hM5, Fluo-8 calcium, ACh EC20 PAM; 0% = ACh EC20, 100% = ACh EC100; 360,000 tested, 0.3% active; P08912;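 active = activation above the run cutoff, the mean activation of all test compounds plus 3 SD, cut at about 18% in these data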
# Target sequence (P08912 whole entry, looked up): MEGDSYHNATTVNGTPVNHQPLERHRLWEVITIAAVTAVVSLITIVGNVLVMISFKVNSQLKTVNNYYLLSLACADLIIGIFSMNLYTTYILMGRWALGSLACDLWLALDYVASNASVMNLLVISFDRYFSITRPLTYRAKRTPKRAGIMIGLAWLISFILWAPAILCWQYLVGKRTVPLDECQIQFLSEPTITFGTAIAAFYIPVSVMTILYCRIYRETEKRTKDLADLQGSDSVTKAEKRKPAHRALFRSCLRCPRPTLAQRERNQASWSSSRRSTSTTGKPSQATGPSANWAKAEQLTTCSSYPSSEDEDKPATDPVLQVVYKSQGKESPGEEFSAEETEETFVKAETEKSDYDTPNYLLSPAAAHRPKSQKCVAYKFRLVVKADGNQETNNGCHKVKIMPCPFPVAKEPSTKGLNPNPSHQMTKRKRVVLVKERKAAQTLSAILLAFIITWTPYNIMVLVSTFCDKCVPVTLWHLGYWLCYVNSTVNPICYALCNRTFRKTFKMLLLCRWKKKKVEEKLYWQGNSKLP
#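 Assay system: CHO-K1 hM5 cells / Incubation: Fluo-8 loading 80 min at 37 °C plus 30 min room temperature / Technique: Fluo-8 calcium dye fluorescence, kinetic read / Repeats: single replicate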
# M4 ag – CHRM4 agonism in calcium assay; P08173; CHO-K1 hM4/Gqi5, Fluo-8 calcium fluorescence; vehicle 0%, full acetylcholine response 100%; activation, % at 3 µM; 360,000 tested, 0.14% active;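 active = activation above the run mean over all test wells plus 3 SD, cut at about 32% in these data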;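 also: peak over basal fluorescence ratio per well then scaled between controls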
# M4 PAM – CHRM4 positive allosteric modulation; P08173; CHO-K1 hM4/Gqi5, Fluo-8 calcium fluorescence, ACh EC20; 0% = ACh EC20, 100% = maximal ACh; activation, % at 3 µM; 360,000 tested, 0.4% active; AID 624126;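 active = activation above its plate's cutoff, the mean activation of sample wells plus 3 SD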
# M4 antag – CHRM4 antagonism in calcium assay; P08173; CHO-hM4 cells, ACh EC80, Fluo-8 calcium fluorescence; inhibition, % at 3 µM; 360,000 tested, 0.73% active;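 active = inhibition above its plate's cutoff, the mean inhibition of sample wells plus 3 SD, cut at about 27% in these data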
# M5 ag – agonists of human muscarinic M5 receptor (CHRM5); 360,000 tested, 0.19% active; P08912; activation, % at 3 µM; CHO-K1 hM5 cells, Fluo-8 calcium fluorescence; 0% DMSO wells, 100% maximal acetylcholine response; AID 624037;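 active = activation above the run's mean over test compounds plus 3 SD, cut at about 23% in these data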;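 also: signal is peak over basal fluorescence ratio across the kinetic read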
# M5 antag – antagonists of human muscarinic M5 receptor (CHRM5); P08912; CHO-hM5 cells, Fluo-8 calcium fluorescence, ACh EC80; inhibition, % at 3 µM; 360,000 tested, 0.59% active;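 active = inhibition above a per-plate cutoff, the mean of that plate's test compounds plus 3 SD, cut at about 27% in these data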
# Hits are given with their value; – = inactive; ! = not confirmed by another sample.
SMILES,CHRM5 PAM,M4 ag,M4 PAM,M4 antag,M5 ag,M5 antag
CN(C(=O)COC(=O)CNC(=O)c1ccccc1F)C1CCCCC1,–,–,23,–,–,–
O=C(Cn1c(=O)c2cccn2c2cccnc21)N1CCN(c2ccccc2F)CC1,24.9,–,–,–,–,–
O=c1oc2ccccc2c2c1cnc1ccccc12,–,–,–,–,–,–
C=CCSc1nnc2nc3c(nn12)c1cc(C)ccc1n3CC=C,40.5,–,–,–,–,–
c1ccc(OCc2noc(CN3CC[C@@H]4CCCC[C@H]4C3)n2)cc1,22,–,–,–,–,–
Cc1cccc(OCc2n(CC(=O)OC3CC(C)CCC3C(C)C)c3ccccc3[n+]2C)c1 (stereo unspecified),–,–,–,39,–,40
Cc1cc(NC(=O)CS(=O)(=O)c2cn(Cc3cccc(C(F)(F)F)c3)c3ccccc23)no1,–,–,–,–,–,–
Cc1sc2nc(CN3CCCC3)nc(N3CCN(C(=O)c4ccco4)CC3)c2c1C,–,–,–,–,–,–
COc1ccc(-n2c(Cc3cccn3C)nnc2SCC(=O)Nc2cccc(OC)c2)cc1,–,–,18,–,–,–
O=C(OCc1nnc(-c2ccccc2)o1)C1CC(=O)N(CCc2ccccc2)C1 (stereo unspecified),–,–,25,–,–,–
CCOC(=O)c1c(S(=O)(=O)NCC(=O)Nc2ccc(F)cc2F)c(C)n(C)c1C,–,–,18,–,–,–
CC(OC(=O)Cc1n[nH]c(=O)c2ccccc12)C(=O)Nc1ccc(F)cc1 (stereo unspecified),–,–,–,–,–,–
COc1cc(OC)cc(C(=O)N2CCC(n3c(C)nc4cc(F)ccc43)CC2)c1,33.6,–,–,–,–,–
CC1Oc2ccccc2N(CC(=O)NC2CC2)C1=O (stereo unspecified),–,–,–,–,–,–
CC(C(=O)NCC1(c2ccccc2)CCCC1)N1CCCC1 (stereo unspecified),–,–,–,42.8,–,–
O=C(Nc1ccc(F)cc1)c1nc(S(=O)(=O)Cc2ccccc2)ncc1Cl,–,–,–,36,–,–
CCN(CC)CCNC(=O)C(Cl)=C1C(Cl)=C(Cl)C(Cl)=C1Cl,–,–,–,–,–,–
CC[n+]1ccccc1/C=C/c1ccc(N(C)C)cc1,–,–,–,–,–,–
CSc1nsc(SCC(=O)Nc2ccc(F)cc2F)n1,–,–,–,–,–,–
COc1ccc(NC(=O)C(OC(=O)Cn2cnc3c2c(=O)n(C)c(=O)n3C)c2ccccc2)cc1Cl (stereo unspecified),–,–,–,–,–,–
O=[N+]([O-])c1ccc(/C=C/C2=NN(c3ccccc3)C(c3ccco3)C2)o1 (stereo unspecified),–,–,–,–,57.8,51.7
CC[n+]1c(/C=C/N(C)c2ccccc2)n(-c2ccccc2)c2ccc(-c3nc4ccccc4s3)cc21,–,–,–,58,–,–
COc1ccc(-c2c(-c3ccc(O)cc3O)n[nH]c2C(F)(F)F)cc1,–,–,–,–,–,–
O=C(CCn1ccnc1)Nc1cc(Cl)ccc1O,–,–,–,–,–,–
O=C(NCCCN1CCOCC1)c1ccc2c(=O)n(Cc3cccc(Br)c3)c(=S)[nH]c2c1,–,–,–,–,–,–
SMILES,CHRM5 PAM,M4 ag,M4 PAM,M4 antag,M5 ag,M5 antag
CCN(CC)c1ccc2c(Cl)c(Br)c(=O)oc2c1,–,–,–,62,28,70
COc1ccc(C=O)cc1COc1ccccc1F,–,–,21,–,–,–
COc1cc2cc(C(c3nnnn3C3CCCCC3)N(C)C3CCCCC3)c(=O)[nH]c2cc1OC (stereo unspecified),–,–,–,30,–,–
Cc1[nH]c2c(C)cccc2c1CCNC(=O)c1ccc2c(c1[N+](=O)[O-])C(=O)c1ccccc1C2=O,–,–,–,29,–,–
COc1cc(C(=O)NCc2nnc(SCC(=O)Nc3cccc(C(F)(F)F)c3)o2)cc(OC)c1OC,–,–,–,–,–,–
O=C1N[C@H](Cc2ccccc2)COC(=O)[C@H](Cc2ccc(F)cc2)C/C=C\C[C@@H]1CC(=O)N(CCO)Cc1ccccc1,–,–,–,–,–,–
C/C(=N\Nc1c(F)c(F)c(Br)c(F)c1F)c1ccncc1,–,–,15,–,–,–
Cc1cc(C)c(NC(=O)C2CCCN(S(=O)(=O)c3c(C)noc3/C=C/N(C)C)C2)c(C)c1 (stereo unspecified),–,–,–,–,–,–
CC1(C(=O)NS(=O)(=O)c2cccc(C#N)c2)CCN1C(=O)c1ccc(C2CCCCC2)cc1 (stereo unspecified),–,–,–,–,–,–
CCN(CC)S(=O)(=O)c1ccc(NCCc2ccccn2)nc1,–,–,–,–,–,–
COC(=O)c1c(-c2ccc(OC)c(OC)c2)csc1N,44,–,–,–,–,–
CCOC(=O)N1CCN(C(=O)CSc2nnc(-c3ccccc3OC)o2)CC1,–,–,30,–,–,–
O=C(Cn1c(=O)sc2ccccc21)Nc1ccc(O)cc1,–,–,24,–,–,–
COc1ccc(CN(C)C(=O)c2cccc(C(=O)N(C)Cc3ccc(OC)cc3)c2)cc1,–,–,–,–,–,–
O=C(Nc1ccccc1-c1ccccc1)NC1CC2CCCC(C1)N2Cc1ccc(F)cc1 (stereo unspecified),–,–,–,58.4,–,34.5
Nn1c(SC/C=C/c2ccccc2)nnc1-c1cccnc1,–,–,–,28,–,–
O=C(CN1CCCCC1)N1N=C(c2cccs2)CC1c1cccs1 (stereo unspecified),–,–,–,45,–,38
CC(O)Cn1c(N2CCCC2)nc2c1c(=O)n(C)c(=O)n2C (stereo unspecified),–,–,–,–,–,–
COc1ccc(N2C(=O)CS(=O)C(c3ccccc3)C2=O)cc1 (stereo unspecified),–,–,–,–,–,–
Nc1ccc(C(=O)O)c(O)c1,–,–,–,43!,–,–
Cc1cccc(C)c1NC(=O)C(c1ccc(C(F)(F)F)cc1)n1c(=O)c(-c2ccccc2)nc2ccccc21 (stereo unspecified),–,–,–,–,–,–
COc1ccc(-c2csc(NC(=O)c3ccccc3S(C)(=O)=O)n2)cc1,–,–,–,–,–,–
O=[N+]([O-])c1ccc(N2CCN(C(=S)Nc3ccc(F)cc3F)CC2)cc1,–,–,–,–,–,34
COc1ccc(CCNC2=CC(=O)CCC2)cc1OC,–,–,–,–,–,–
O=C(O)CSCC(=O)NCc1ccc(Cl)cc1,–,–,28.3,–,–,–
C[C@H](CO)N1C[C@H](C)[C@@H](CN(C)Cc2ccc(C(=O)O)cc2)Oc2c(NS(=O)(=O)c3ccc(F)cc3)cccc2C1=O,–,–,–,–,–,–
O=C(Nc1nccs1)c1csc([C@H]2C[C@H](O)[C@@H](CO)O2)n1,–,–,–,–,–,–
CCN1C(=O)[C@H]2[C@@H](c3ccc(-c4ccc(C(C)=O)cc4)cc3)N[C@@](Cc3ccccc3)(C(=O)OC)[C@H]2C1=O,–,–,23.8,–,–,–
COc1ccccc1Nc1nc(=O)[nH]nc1C,–,–,–,–,–,–

# Screening data from PubChem.
